Measured values from ChEMBL document CHEMBL3576859, “Novel benzamide-based histamine h3 receptor antagonists: the identification of two candidates for clinical development” (ACS Med Chem Lett, 2015).

Assays:
[1] = Drug uptake in Sprague-Dawley rat brain at 3 mg/kg, po measured at 1 hr; type: ADME, organism-based; details: read-out: Drug uptake
Summary of the method: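 Rats dosed orally at 3 mg/kg. Brain drug concentration (μM) measured at 1 h post-dose.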

[2] = Volume of distribution at steady state in Sprague-Dawley rat; type: ADME, organism-based; details: in vivo, read-out: Vdss
Rattus norvegicus = experiment: Ex vivo histamine H3 receptor occupancy in Sprague-Dawley rat striatum at 3 mg/kg, po measured at 1 hr by autoradiographic analysis; type: functional
Summary of the method: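 After a 3 mg/kg oral dose in rats, ex vivo H3 receptor occupancy was determined by autoradiography at 1 h. Values are mean ± SD.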

[3] = Half life in Sprague-Dawley rat at 1 mg/kg, iv; type: ADME, organism-based; details: in vivo
[4] = target: Voltage-gated L-type calcium channel (Rattus norvegicus, UniProt P22002+Q02485+P27732); experiment: Binding affinity to rat L-type calcium channel at 1 uM
[5] = Apparent permeability across basolateral to apical side in human Caco2 cells at 10 uM […] by LC/MS/MS analysis; type: ADME, cell-based; details: Caco-2
Summary of the method: (§1)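 Caco-2 monolayer permeability measured in both directions, apical-to-basolateral and basolateral-to-apical. Reported as P_app (×10−⁶ cm/s), given as A−B/B−A pairs.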

[6] = target: Voltage-gated inwardly rectifying potassium channel KCNH2 (Homo sapiens, UniProt Q12809); experiment: Displacement of [3H]-astemizole from human ERG expressed in HEK293 cells after 60 mins by scintillation counting analysis; type: cell-based
Chain of Voltage-gated inwardly rectifying potassium channel KCNH2 (Q12809 whole entry): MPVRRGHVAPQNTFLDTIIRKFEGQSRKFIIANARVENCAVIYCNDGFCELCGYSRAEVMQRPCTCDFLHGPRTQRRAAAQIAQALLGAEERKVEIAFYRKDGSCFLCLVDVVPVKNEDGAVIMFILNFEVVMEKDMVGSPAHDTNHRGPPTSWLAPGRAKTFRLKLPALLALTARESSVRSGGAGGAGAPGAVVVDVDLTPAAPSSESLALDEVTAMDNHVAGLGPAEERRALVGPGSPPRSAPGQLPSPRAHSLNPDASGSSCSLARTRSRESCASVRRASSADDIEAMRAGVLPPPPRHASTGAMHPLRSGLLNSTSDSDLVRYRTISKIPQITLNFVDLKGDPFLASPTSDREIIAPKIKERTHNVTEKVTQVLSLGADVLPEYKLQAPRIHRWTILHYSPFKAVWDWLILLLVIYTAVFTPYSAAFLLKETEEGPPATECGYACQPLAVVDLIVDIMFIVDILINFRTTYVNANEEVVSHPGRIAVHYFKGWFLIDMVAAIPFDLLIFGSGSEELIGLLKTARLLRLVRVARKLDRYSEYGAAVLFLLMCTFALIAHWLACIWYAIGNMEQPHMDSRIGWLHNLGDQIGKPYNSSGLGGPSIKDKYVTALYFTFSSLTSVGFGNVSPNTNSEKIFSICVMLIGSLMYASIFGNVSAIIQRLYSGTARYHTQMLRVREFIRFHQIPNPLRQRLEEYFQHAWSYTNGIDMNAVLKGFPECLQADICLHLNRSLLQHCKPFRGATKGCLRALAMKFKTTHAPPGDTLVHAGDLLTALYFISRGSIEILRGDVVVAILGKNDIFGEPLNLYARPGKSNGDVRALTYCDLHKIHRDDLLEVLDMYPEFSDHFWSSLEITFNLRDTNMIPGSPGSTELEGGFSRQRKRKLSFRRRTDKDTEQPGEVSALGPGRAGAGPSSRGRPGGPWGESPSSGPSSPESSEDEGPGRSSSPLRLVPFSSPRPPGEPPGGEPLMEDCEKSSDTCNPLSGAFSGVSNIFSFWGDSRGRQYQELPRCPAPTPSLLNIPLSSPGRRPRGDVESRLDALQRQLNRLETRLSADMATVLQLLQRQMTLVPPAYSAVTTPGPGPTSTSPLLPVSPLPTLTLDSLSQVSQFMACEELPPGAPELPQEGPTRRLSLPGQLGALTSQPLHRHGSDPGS

[7] = Oral bioavailability in Sprague-Dawley rat at 10 mg/kg; type: ADME, organism-based; details: in vivo
[8] = Clearance in Sprague-Dawley rat; type: ADME, organism-based; details: in vivo
[9] = Apparent permeability across apical to basolateral side in human Caco2 cells at 10 uM after 60 mins by LC/MS/MS analysis; type: ADME, cell-based; details: Caco-2; summary of the method: as §1
[10] = Metabolic stability in Sprague-Dawley rat liver microsomes assessed as compound remaining at 1 uM after 15 mins; type: ADME; details: read-out: Stability
Summary of the method: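 Rat liver microsomes incubated with compound for 15 min. Stability expressed as percent of parent remaining.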

[11] = Metabolic stability in human liver microsomes assessed as compound remaining at 1 uM after 15 mins; type: ADME; details: read-out: Stability
Summary of the method: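 Compound incubated with human liver microsomes for 15 min. Read-out is percent parent remaining.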

Histamine H3 receptor = Histamine H3 receptor (Homo sapiens, UniProt Q9Y5N1); experiment: Displacement of N-[3H]methylhistamine from human histamine H3 receptor expressed in human SK-N-MC cells after 45 mins; type: cell-based
Chain of Histamine H3 receptor (Q9Y5N1 whole entry): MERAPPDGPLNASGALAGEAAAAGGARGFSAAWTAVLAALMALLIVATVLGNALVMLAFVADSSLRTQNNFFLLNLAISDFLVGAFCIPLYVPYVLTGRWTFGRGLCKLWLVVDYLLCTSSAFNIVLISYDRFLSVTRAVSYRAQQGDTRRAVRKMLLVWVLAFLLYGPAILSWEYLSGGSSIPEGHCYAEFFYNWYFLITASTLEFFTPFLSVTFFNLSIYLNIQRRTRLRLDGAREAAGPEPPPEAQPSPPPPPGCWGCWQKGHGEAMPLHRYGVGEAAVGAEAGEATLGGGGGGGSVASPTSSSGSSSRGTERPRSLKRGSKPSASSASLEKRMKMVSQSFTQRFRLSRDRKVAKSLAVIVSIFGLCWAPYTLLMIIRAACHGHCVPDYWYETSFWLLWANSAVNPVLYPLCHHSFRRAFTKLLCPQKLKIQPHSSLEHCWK

SMILES	concentration at 1 h [1]	Vd [2]	Occ (Rattus norvegicus)	half-life [3]	Activity [4]	Papp B→A at 10 µM [5]	IC50 [6]	bioavailability [7]	clearance [8]	Papp A→B at 1 h, 10 µM [9]	remaining at 0.25 h, 1 µM [10]	remaining at 0.25 h, 1 µM [11]	Ki (Histamine H3 receptor)
CC(C)N1CCN(C(=O)c2ccc(CN3CCCCC3)cc2)CC1	480 nM	39.4 L/kg	90%	20 h	Not Active	14.8 ×10⁻⁶ cm/s	> 30 µM	52%	26.1 mL/min/kg	12.4 ×10⁻⁶ cm/s			
O=C(c1ccc(CN2CCC(F)CC2)cc1)N1CCN(C2CC2)CC1	540 nM	3.9 L/kg	25%	1.1 h			> 10 µM	14%	41.4 mL/min/kg		26.8%	83.6%	
CC(C)N1CCN(C(=O)c2ccc(CN3CCC(F)CC3)cc2)CC1	1820 nM	29.2 L/kg	92%	7.6 h				17%	44.2 mL/min/kg		50%	84.8%	0.0015 µM
